According to article PMC12171725 (RSC Advances, 2025):
In brackets after ≈: the same amount, converted by molar mass.

Key:
[1] = system: methicillin-resistant Staphylococcus aureus (MRSA USA300); assay: MIC by broth microdilution; format: cell-based; settings: MRSA|USA300, read-out: MIC S. aureus USA300
Outline: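 MRSA USA300 was grown overnight at 37 °C on tryptone soy agar, adjusted to 0.5 McFarland, then diluted in cation-adjusted Mueller-Hinton broth to ∼5 × 10^5 CFU ml−1. […] Plates were incubated aerobically at 37 °C for 18–20 h, following CLSI broth microdilution.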

[2] = system: Acinetobacter baumannii AB5075; assay: MIC by broth microdilution; format: cell-based; settings: AB5075, read-out: MIC A. baumannii AB5075, broth microdilution, 37 °C, 18–20 hours
[3] = system: MRSA USA300 biofilms; assay: Disruption of mature MRSA biofilms; format: cell-based, Staphylococcus aureus; settings: at 4× MIC
[4] = system: erythrocytes; assay: Hemolysis; format: cell-based; settings: LC lytic concentration 30%
[5] = MTT cytotoxicity assay; format: cell-based; settings: human, HEK293 cells (human embryonic kidney cell line)

**Q.** What does the source list for `CCNS(=O)(=O)c1ccc(-n2nnc(C(C)=NNC(=N)N)c2C)cc1` [Compound 17, 2-(1-(1-(4-(N-Ethylsulfamoyl)phenyl)-5-methyl-1H-1,2,3-triazol-4-yl)ethylidene)hydrazine-1-carboximidamide]?
**A.** MIC [1]: > 64 µg/mL; MIC [2]: > 64 µg/mL

**Q.** What does the source list for `CCCCNS(=O)(=O)c1ccc(-n2nnc(C(C)=NNC(=N)N)c2C)cc1` [Compound 18, 2-(1-(1-(4-(N-Butylsulfamoyl)phenyl)-5-methyl-1H-1,2,3-triazol-4-yl)ethylidene)hydrazine-1-carboximidamide]?
**A.** MIC [1]: > 64 µg/mL; MIC [2]: > 64 µg/mL

**Q.** For `CN[C@H](CC(C)C)C(=O)N[C@H]1C(=O)N[C@@H](CC(N)=O)C(=O)N[C@H]2C(=O)N[C@H]3C(=O)N[C@H](C(=O)N[C@H](C(=O)O)c4cc(O)cc(O)c4-c4cc3ccc4O)[C@H](O)c3ccc(c(Cl)c3)Oc3cc2cc(c3O[C@@H]2O[C@H](CO)[C@@H](O)[C@H](O)[C@H]2O[C@H]2C[C@](C)(N)[C@H](O)[C@H](C)O2)Oc2ccc(cc2Cl)[C@H]1O` [Vancomycin, reference compound], which MIC [1] is on record?
**A.** 1 µg/mL (≈ 0.69 µM)

**Q.** Which results are given for `CCCCCCNS(=O)(=O)c1ccc(-n2nnc(C(C)=NNC(=N)N)c2C)cc1` [Compound 20, 2-(1-(1-(4-(N-Hexylsulfamoyl)phenyl)-5-methyl-1H-1,2,3-triazol-4-yl)ethylidene)hydrazine-1-carboximidamide]?
**A.** MIC [1]: 16 µg/mL (≈ 38 µM); MIC [2]: 16 µg/mL (≈ 38 µM)

**Q.** Which results are given for `CCCCCCCCNS(=O)(=O)c1ccc(-n2nnc(C(C)=NNC(=N)N)c2C)cc1` [Compound 22, 2-(1-(5-Methyl-1-(4-(N-octylsulfamoyl)phenyl)-1H-1,2,3-triazol-4-yl)ethylidene)hydrazine-1-carboximidamide]?
**A.** MIC [1]: 64 µg/mL (≈ 143 µM); MIC [2]: 64 µg/mL (≈ 143 µM)

**Q.** Which “percentage of biofilm disruption relative to untreated controls” value [3] does the source give for `CCCCCCCCCNS(=O)(=O)c1ccc(-n2nnc(C(C)=NNC(=N)N)c2C)cc1` [Compound 23, 2-(1-(5-Methyl-1-(4-(N-nonylsulfamoyl)phenyl)-1H-1,2,3-triazol-4-yl)ethylidene)hydrazine-1-carboximidamide] here?
**A.** 70–80%

**Q.** What about the “Hemolysis LC” value [4] of the same compound?
**A.** >10 mg/mL

**Q.** What about the MIC [2] of the same compound?
**A.** 64 µg/mL (≈ 138 µM)

**Q.** What about the IC50 [5] of the same compound?
**A.** 52.4 µM
